Experimental findings from ChEMBL document CHEMBL4316590, “Discovery and synthesis of novel beesioside I derivatives with potent anti-HIV activity” (Eur J Med Chem, 2019) are described below.

Series [1] deals with Human immunodeficiency virus 1. Nature of the series: Antiviral activity against HIV1 NL4-3 infected in human MT4 cells by luciferase reporter gene assay. The class given is functional, organism-based. Put shortly: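 HIV-1 NL4-3 Nanoluc-sec reporter virus (secreted NanoLuc insert) infecting MT4 cells, multicycle replication format, compounds at various concentrations; replication read as NanoLuc luciferase activity (Nano-Glo).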
(In general: Reporter assays use an easily measured gene product as a stand-in for the process of interest.)

The next series concerns MT4. Nature of the series: Cytotoxicity against human MT4 cells assessed as reduction in cell viability after 3 days by CellTiter-Glo luminescent assay. The class given is cell-based. The settings on record: mt4, 72 h. In general terms: In ATP-based viability assays light output follows the ATP content of the culture.
A short description of series [2]: Therapeutic index, ratio of CC50 for human MT4 cells to EC50 for HIV1 NL4-3 infected in human MT4 cells. The class given is toxicity, cell-based. The settings on record: read-out: Ratio CC50/EC50. Put shortly:
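TI calculated as CC50 (CellTiter-Glo, MT4 cells, 3 days) divided by EC50 (HIV-1 NL4-3 Nanoluc-sec multicycle replication in MT4 cells, luciferase read-out); CC50/EC50 below 5 taken as no selective anti-HIV activity.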

Where [3] appears, read: Human immunodeficiency virus 1, NL4-3, MT4, read-out: EC50.

What is called EC50 is the midpoint of the concentration-response curve. The CC50 is the concentration at which the toxic effect on the cells reaches its halfway point.

With `CC(=O)O[C@H]1[C@H](O)[C@H]([C@]2(C)CC[C@@H](C(C)(C)O)O2)[C@@]2(C)CC[C@@]34C[C@@]35CC[C@H](O[C@@H]3OC[C@@H](O)[C@H](O)[C@H]3O)C(C)(C)[C@@H]5CC[C@H]4[C@]12C`, the EC50 in series [1] (setting [3]) came out at 4.85 µM. Moreover, the CC50 in the series on MT4 is over 40 µM.
On to `CC(=O)O[C@H]1[C@@H](OC(C)=O)[C@@]2(C)[C@@H]3CC[C@H]4C(C)(C)[C@@H](OC(=O)CC(C)(C)C(=O)O)CC[C@@]45C[C@@]35CC[C@@]23CO[C@@]2(C(C)(C)O)CC[C@](C)(O2)[C@@H]13`, for which the EC50 in series [1] (setting [3]) is 0.025 µM. Besides, the CC50 with MT4 is over 20 µM. The selectivity ratio in series [2] was over 800.
Consider `CC(=O)O[C@H]1[C@@H](OC(C)=O)[C@@]2(C)[C@@H]3CC[C@H]4C(C)(C)[C@@H](OC(=O)CCC(C)(C)C(=O)O)CC[C@@]45C[C@@]35CC[C@@]23CO[C@@]2(C(C)(C)O)CC[C@](C)(O2)[C@@H]13`, for which the EC50 in series [1] (setting [3]) came to 0.048 µM. For the same compound, in the series with MT4, the CC50 is over 5 µM.
The matching figures for `CC(=O)O[C@H]1[C@@H](OC(C)=O)[C@@]2(C)[C@@H]3CC[C@H]4C(C)(C)[C@@H](OC(=O)CCC(=O)O)CC[C@@]45C[C@@]35CC[C@@]23CO[C@@]2(C(C)(C)O)CC[C@](C)(O2)[C@@H]13`: 7.7 µM and over 40 µM.
In the case of `CC(=O)O[C@H]1[C@@H](OC(C)=O)[C@@]2(C)[C@@H]3CC[C@H]4C(C)(C)[C@@H](O[C@@H]5OC[C@@H](O)[C@H](O)[C@H]5O)CC[C@@]45C[C@@]35CC[C@@]23CO[C@@](C)(CCC(=O)C(C)(C)O)[C@@H]13`, in series [1] (setting [3]), the EC50 was over 30 µM. Further, the CC50 in the series with MT4 was over 30 µM. Moreover, in series [2], the selectivity ratio is under 5.
With `CC(=O)O[C@H]1[C@@H](O)[C@@]2(C)[C@@H]3CC[C@H]4C(C)(C)[C@@H](O[C@@H]5OC[C@@H](O)[C@H](O)[C@H]5O)CC[C@@]45C[C@@]35CC[C@@]23CO[C@@]2(C(C)(C)O)CC[C@](C)(O2)[C@@H]13`, the EC50 in series [1] (setting [3]) stood at 4.65 µM. The cytotoxic concentration (CC50) in the series with MT4 is over 40 µM.
The matching figures for `CC(=O)O[C@H]1[C@@H](OC(C)=O)[C@@]2(C)[C@@H]3CC[C@H]4C(C)(C)[C@@H](OC(=O)CC5(CC(=O)O)CCCC5)CC[C@@]45C[C@@]35CC[C@@]23CO[C@@]2(C(C)(C)O)CC[C@](C)(O2)[C@@H]13`: 1.59 µM and over 20 µM.
The matching figures for `CC(=O)O[C@H]1[C@@H](OC(C)=O)[C@@]2(C)[C@@H]3CC[C@H]4C(C)(C)[C@@H](OC(C)=O)CC[C@@]45C[C@@]35CC[C@@]23CO[C@@]2(C(C)(C)O)CC[C@](C)(O2)[C@@H]13`: 2.44 µM and over 40 µM.
As for `C[C@@H]1O[C@@H](O[C@H]2[C@H](O[C@H]3CC[C@]45C[C@]46CC[C@]4(C)[C@@H]([C@]7(C)CC[C@@H](C(C)(C)O)O7)[C@@H](O)C[C@@]4(C)[C@@H]6[C@@H](O)C[C@H]5C3(C)C)OC[C@@H](O)[C@@H]2O)[C@H](O)[C@H](O)[C@H]1O`, the EC50 in series [1] (setting [3]) was over 10 µM. Further, in the series on MT4, the CC50 is over 40 µM. In addition, the selectivity ratio in series [2] is under 5.
Turning to `CC(=O)O[C@H]1[C@@H](OC(C)=O)[C@@]2(C)[C@@H]3CC[C@H]4C(C)(C)C(=O)CC[C@@]45C[C@@]35CC[C@@]23CO[C@@]2(C(C)(C)O)CC[C@](C)(O2)[C@@H]13`, in series [1], the EC50 result is given as “Not Active”. Besides, the CC50 in the series with MT4 is over 30 µM. Besides, the selectivity ratio in series [2] was under 5.
The matching figures for `CC(=O)O[C@H]1[C@@H](OC(C)=O)[C@@]2(C)[C@@H]3CC[C@H]4C(C)(C)[C@@H](OC(=O)CC(C)CC(=O)O)CC[C@@]45C[C@@]35CC[C@@]23CO[C@@]2(C(C)(C)O)CC[C@](C)(O2)[C@@H]13` (mixture of isomers): “Not Active”, over 20 µM and under 5.
As for `CC(=O)O[C@H]1[C@H](O)[C@@]2(C)[C@@H]3CC[C@H]4C(C)(C)[C@@H](O[C@@H]5OC[C@@H](O)[C@H](O)[C@H]5O)CC[C@@]45C[C@@]35CC[C@@]23CO[C@@](C)(CCC(=O)C(C)(C)O)[C@@H]13`, the EC50 in series [1] (setting [3]) was over 10 µM. Also, in the series with MT4, the CC50 is over 40 µM. For the same compound, the selectivity ratio in series [2] is under 5.
Take `CC(=O)O[C@H]1[C@@H](O)[C@@]2(C)[C@@H]3[C@@H](O)C[C@H]4C(C)(C)[C@@H](O[C@@H]5OC[C@@H](O)[C@H](O)[C@H]5O)CC[C@@]45C[C@@]35CC[C@@]23CO[C@@]2(C(C)(C)O)CC[C@](C)(O2)[C@@H]13`: the EC50 result in series [1] was “Not Active”. Also, the CC50 with MT4 is over 40 µM. Besides, the selectivity ratio in series [2] is under 5.
Take `CC1(C)[C@@H](O[C@@H]2OC[C@@H](O)[C@H](O)[C@H]2O)CC[C@]23C[C@]24CC[C@]25CO[C@@]6(C(C)(C)O)CC[C@](C)(O6)[C@H]2[C@@H](O)[C@@H](O)[C@@]5(C)[C@@H]4CC[C@@H]13`: the EC50 in series [1] (setting [3]) was found to be 7.62 µM. Besides, in the series on MT4, the CC50 was over 40 µM.
Take `C=C(C)[C@@H]1CC[C@]2(C(=O)O)CC[C@]3(C)[C@H](CC[C@@H]4[C@@]5(C)CC[C@H](OC(=O)CC(C)(C)C(=O)O)C(C)(C)[C@@H]5CC[C@]43C)[C@@H]12` [BEVIRIMAT]: the EC50 in series [1] (setting [3]) stood at 0.026 µM. In addition, the CC50 with MT4 was determined as 15.9 µM. In addition, the selectivity ratio in series [2] was found to be 612.
With `CC(=O)O[C@H]1[C@@H](OC(C)=O)[C@@]2(C)[C@@H]3CC[C@H]4C(C)(C)[C@@H](OC(=O)COCC(=O)O)CC[C@@]45C[C@@]35CC[C@@]23CO[C@@]2(C(C)(C)O)CC[C@](C)(O2)[C@@H]13`, the EC50 in series [1] (setting [3]) is 0.12 µM. For the same compound, the CC50 with MT4 was over 5 µM.
On to `C[C@@H]1O[C@@H](O[C@H]2[C@H](O[C@H]3CC[C@]45C[C@]46CC[C@]4(C)[C@@H]([C@]7(C)CC[C@@H](C(C)(C)O)O7)[C@@H](O)C[C@@]4(C)[C@@H]6CC[C@H]5C3(C)C)OC[C@@H](O)[C@@H]2O)[C@H](O)[C@H](O[C@@H]2O[C@H](CO)[C@@H](O)[C@H](O)[C@H]2O)[C@H]1O`, for which the EC50 in series [1] (setting [3]) was over 10 µM. The CC50 in the series with MT4 is over 40 µM. The selectivity ratio in series [2] is under 5.
Regarding `CC(=O)O[C@H]1[C@@H](OC(C)=O)[C@@]2(C)[C@@H]3CC[C@H]4C(C)(C)[C@@H](O[C@@H]5OC[C@@H](O)[C@H](O)[C@H]5O)CC[C@@]45C[C@@]35CC[C@@]23CO[C@@]2(C(C)(C)O)CC[C@](C)(O2)[C@@H]13`, the EC50 in series [1] (setting [3]) was determined as 2.32 µM. Moreover, the CC50 in the series with MT4 is over 40 µM.
`CC(=O)O[C@H]1[C@@H](OC(C)=O)[C@@]2(C)[C@@H]3CC[C@H]4C(C)(C)[C@@H](O)CC[C@@]45C[C@@]35CC[C@@]23CO[C@@]2(C(C)(C)O)CC[C@](C)(O2)[C@@H]13`: the EC50 result in series [1] is “Not Active”. The CC50 with MT4 is over 40 µM. In series [2], the selectivity ratio is under 5.
The matching figures for `CC(=O)O[C@H]1[C@@H](OC(C)=O)[C@@]2(C)[C@@H]3CC[C@H]4C(C)(C)[C@@H](OC(=O)CC(C)(C)CC(=O)O)CC[C@@]45C[C@@]35CC[C@@]23CO[C@@]2(C(C)(C)O)CC[C@](C)(O2)[C@@H]13`: “Not Active”, over 20 µM and under 5.
As for `CC1(C)[C@@H](O)CC[C@]23C[C@]24CC[C@]25CO[C@@]6(C(C)(C)O)CC[C@](C)(O6)[C@H]2[C@@H](O)[C@@H](O)[C@@]5(C)[C@@H]4CC[C@@H]13`, the EC50 in series [1] (setting [3]) was over 40 µM. The CC50 in the series on MT4 was over 40 µM. Besides, the selectivity ratio in series [2] is under 5.
For the compound `CC(=O)O[C@H]1[C@@H]2O[C@@]3(C(C)(C)O)CC[C@](C)(O3)[C@@H]2[C@@]2(CO)CC[C@@]34C[C@@]35CC[C@H](O[C@@H]3OC[C@@H](O)[C@H](O)[C@H]3O)C(C)(C)[C@@H]5CC[C@H]4[C@]12C`, the EC50 entry in series [1] was “Not Active”. Further, the CC50 in the series on MT4 is over 40 µM. Further, the selectivity ratio in series [2] is under 5.
Take `CC(=O)O[C@H]1[C@@H](OC(C)=O)[C@@]2(C)[C@@H]3CC[C@H]4C(C)(C)[C@@H](OC(=O)CCCC(=O)O)CC[C@@]45C[C@@]35CC[C@@]23CO[C@@]2(C(C)(C)O)CC[C@](C)(O2)[C@@H]13`: the EC50 entry in series [1] is reported as “Not Active”. Further, the CC50 in the series on MT4 was over 20 µM. For the same compound, the selectivity ratio in series [2] was under 5.
As to `Cc1cn([C@H]2C[C@H](N=[N+]=[N-])[C@@H](CO)O2)c(=O)[nH]c1=O` [ZIDOVUDINE], the CC50 in the series with MT4 was determined as 77.5 µM.
Consider `CCC(=O)O[C@H]1CC[C@]23C[C@]24CC[C@]25CO[C@@]6(C(C)(C)O)CC[C@](C)(O6)[C@H]2[C@@H](OC(C)=O)[C@@H](OC(C)=O)[C@@]5(C)[C@@H]4CC[C@H]3C1(C)C`, for which the EC50 result in series [1] was “Not Active”. The CC50 in the series on MT4 is over 40 µM. The selectivity ratio in series [2] is under 5.
For the compound `CC(=O)O[C@H]1[C@@H](OC(C)=O)[C@@]2(C)[C@@H]3CC[C@H]4C(C)(C)[C@@H](OC(=O)CC(C)C(=O)O)CC[C@@]45C[C@@]35CC[C@@]23CO[C@@]2(C(C)(C)O)CC[C@](C)(O2)[C@@H]13` (some centres undefined), the EC50 in series [1] (setting [3]) amounted to 1.11 µM. Also, the CC50 in the series with MT4 was over 20 µM.
Consider `CC(C)(O)[C@@H]1CC[C@@](C)([C@H]2[C@@H](O)[C@H](O)[C@@]3(C)[C@@H]4[C@@H](O)C[C@H]5C(C)(C)[C@@H](O[C@@H]6OC[C@@H](O)[C@H](O)[C@H]6O)CC[C@@]56C[C@@]46CC[C@]23C)O1`, for which the EC50 result in series [1] is “Not Active”. For the same compound, in the series on MT4, the CC50 is over 40 µM. The selectivity ratio in series [2] was under 5.
